Here are results for 35 molecules from ChEMBL document CHEMBL1149257, “Tetrasubstituted imidazole inhibitors of cytokine release: probing substituents in the N-1 position” (J Med Chem, 2004).

SMILES strings stand for the structures.

In series [1] the test system is Blood. The series can be described thus: Inhibition of LPS-induced IL1 beta production in human whole blood. The class given is functional, tissue-based. The method in brief:
(§1)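 Fresh blood from healthy human donors, preincubated 15 min at 37 °C, 5% CO2, with serially diluted compound in Cremophor EL/ethanol (1:1); 1% Cremophor EL/ethanol as control. Stimulated with LPS 1 μg/mL for 4 h at 37 °C, stopped on ice and centrifuged. TNFα and IL-1β in the supernatant measured by ELISA. IC50 from percent reduction versus control; mean of two independent experiments unless stated.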

Series [2] concerns Blood. The series can be described thus: Inhibition of LPS-induced TNFalpha production in human whole blood. The class given is functional, tissue-based. The procedure, abridged:
as §1

Series [3] addresses Mitogen-activated protein kinase 14 (Homo sapiens, UniProt Q16539). The series can be described thus: Inhibition of mitogen-activated protein kinase p38 alpha.
The target of series [4] is CYP3A4 (Homo sapiens, UniProt P08684). The series can be described thus: Inhibition of human liver CYP3A4 at 10 uM. The class given is ADME. The procedure, abridged:
(§2)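 Each isoform tested with the compound at a single concentration of 10 μM in phosphate buffer (pH 7.4) containing 0.1% DMSO; read out as percent inhibition of enzyme activity. Other conditions follow a previously reported protocol.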

Series [5] concerns the target T1, CYP1A2 (Homo sapiens, UniProt P05177).
T1 sequence (P05177 whole entry): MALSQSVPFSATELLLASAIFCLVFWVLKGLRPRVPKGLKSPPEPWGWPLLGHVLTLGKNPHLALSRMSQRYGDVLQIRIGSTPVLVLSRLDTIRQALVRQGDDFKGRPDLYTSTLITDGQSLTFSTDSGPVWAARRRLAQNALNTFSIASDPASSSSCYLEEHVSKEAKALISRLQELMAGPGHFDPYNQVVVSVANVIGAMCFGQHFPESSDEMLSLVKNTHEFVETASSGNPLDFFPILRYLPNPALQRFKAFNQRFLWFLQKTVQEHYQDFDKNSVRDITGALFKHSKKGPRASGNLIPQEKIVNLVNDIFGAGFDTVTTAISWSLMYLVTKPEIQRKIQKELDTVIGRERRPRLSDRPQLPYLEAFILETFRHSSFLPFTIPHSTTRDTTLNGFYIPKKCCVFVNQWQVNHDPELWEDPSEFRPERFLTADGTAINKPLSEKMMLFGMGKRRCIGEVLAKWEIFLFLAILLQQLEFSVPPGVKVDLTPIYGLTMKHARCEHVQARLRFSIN
Put plainly: Inhibition of human liver CYP1A2 at 10 uM. The class given is ADME. The procedure, abridged: as §2

Series [6] has as its target CYP2C9 (Homo sapiens, UniProt P11712). Put plainly: Inhibition of human liver CYP2C9 at 10 uM. It is filed as ADME. The method in brief: as §2
Series [7] deals with CYP2C19 (Homo sapiens, UniProt P33261). Put plainly: Inhibition of human liver CYP2C19 at 10 uM. The class given is ADME. The procedure, abridged: as §2
In series [8] the target is CYP2D6 (Homo sapiens, UniProt P10635). Put plainly: Inhibition of human liver CYP2D6 at 10 uM. The class given is ADME. The method in brief: as §2
CYP2D6, sequence (P10635 whole entry): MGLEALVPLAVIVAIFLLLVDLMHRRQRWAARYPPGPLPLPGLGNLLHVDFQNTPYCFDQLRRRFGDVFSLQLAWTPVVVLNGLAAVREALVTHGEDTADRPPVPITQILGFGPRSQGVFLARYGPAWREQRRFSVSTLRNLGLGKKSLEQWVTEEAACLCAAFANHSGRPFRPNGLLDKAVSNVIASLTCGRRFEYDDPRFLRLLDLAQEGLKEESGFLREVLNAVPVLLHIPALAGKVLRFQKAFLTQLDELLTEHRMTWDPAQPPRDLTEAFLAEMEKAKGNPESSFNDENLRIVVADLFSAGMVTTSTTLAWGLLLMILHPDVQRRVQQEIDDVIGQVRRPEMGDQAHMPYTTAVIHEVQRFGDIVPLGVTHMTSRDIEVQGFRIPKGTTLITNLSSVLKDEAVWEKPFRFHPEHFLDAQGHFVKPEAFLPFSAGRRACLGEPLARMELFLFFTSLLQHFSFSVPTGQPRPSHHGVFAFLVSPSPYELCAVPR

CYP3A4, sequence (P08684 whole entry, canonical isoform): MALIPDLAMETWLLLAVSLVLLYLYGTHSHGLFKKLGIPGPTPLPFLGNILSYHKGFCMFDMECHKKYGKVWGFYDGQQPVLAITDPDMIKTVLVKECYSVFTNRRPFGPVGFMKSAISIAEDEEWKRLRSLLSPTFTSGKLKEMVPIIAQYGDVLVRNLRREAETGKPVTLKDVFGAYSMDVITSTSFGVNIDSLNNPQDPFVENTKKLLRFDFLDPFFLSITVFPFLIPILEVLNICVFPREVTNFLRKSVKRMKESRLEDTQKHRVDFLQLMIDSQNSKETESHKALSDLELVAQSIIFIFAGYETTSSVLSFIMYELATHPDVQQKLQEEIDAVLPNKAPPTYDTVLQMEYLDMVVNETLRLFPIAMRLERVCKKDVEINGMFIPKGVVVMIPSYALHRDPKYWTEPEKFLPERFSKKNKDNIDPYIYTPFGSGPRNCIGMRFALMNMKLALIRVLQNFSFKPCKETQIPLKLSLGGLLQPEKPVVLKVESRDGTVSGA
Mitogen-activated protein kinase 14, sequence (Q16539 whole entry): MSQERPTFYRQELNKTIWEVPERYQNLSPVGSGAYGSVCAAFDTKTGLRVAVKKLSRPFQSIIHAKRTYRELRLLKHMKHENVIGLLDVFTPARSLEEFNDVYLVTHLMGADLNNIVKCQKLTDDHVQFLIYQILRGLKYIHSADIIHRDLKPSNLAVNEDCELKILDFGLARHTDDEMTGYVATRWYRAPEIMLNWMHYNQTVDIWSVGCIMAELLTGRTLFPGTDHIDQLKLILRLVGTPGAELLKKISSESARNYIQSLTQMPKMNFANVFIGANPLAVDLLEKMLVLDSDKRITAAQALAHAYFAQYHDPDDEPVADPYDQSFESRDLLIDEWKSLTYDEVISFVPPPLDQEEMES
CYP2C9, sequence (P11712 whole entry): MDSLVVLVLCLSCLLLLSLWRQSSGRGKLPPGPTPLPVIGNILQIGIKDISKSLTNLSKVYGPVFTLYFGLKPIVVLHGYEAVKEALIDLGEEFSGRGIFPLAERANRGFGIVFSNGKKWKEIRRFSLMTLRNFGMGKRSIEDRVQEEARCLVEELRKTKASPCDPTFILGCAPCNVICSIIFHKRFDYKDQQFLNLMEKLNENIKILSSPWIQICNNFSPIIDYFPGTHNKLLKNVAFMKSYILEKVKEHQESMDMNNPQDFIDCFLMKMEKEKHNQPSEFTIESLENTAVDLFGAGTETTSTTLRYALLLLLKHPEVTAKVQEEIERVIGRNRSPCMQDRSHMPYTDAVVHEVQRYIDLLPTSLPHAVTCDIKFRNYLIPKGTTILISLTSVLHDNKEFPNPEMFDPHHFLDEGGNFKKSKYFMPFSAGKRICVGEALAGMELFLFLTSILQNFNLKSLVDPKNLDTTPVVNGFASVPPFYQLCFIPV
CYP2C19, sequence (P33261 whole entry): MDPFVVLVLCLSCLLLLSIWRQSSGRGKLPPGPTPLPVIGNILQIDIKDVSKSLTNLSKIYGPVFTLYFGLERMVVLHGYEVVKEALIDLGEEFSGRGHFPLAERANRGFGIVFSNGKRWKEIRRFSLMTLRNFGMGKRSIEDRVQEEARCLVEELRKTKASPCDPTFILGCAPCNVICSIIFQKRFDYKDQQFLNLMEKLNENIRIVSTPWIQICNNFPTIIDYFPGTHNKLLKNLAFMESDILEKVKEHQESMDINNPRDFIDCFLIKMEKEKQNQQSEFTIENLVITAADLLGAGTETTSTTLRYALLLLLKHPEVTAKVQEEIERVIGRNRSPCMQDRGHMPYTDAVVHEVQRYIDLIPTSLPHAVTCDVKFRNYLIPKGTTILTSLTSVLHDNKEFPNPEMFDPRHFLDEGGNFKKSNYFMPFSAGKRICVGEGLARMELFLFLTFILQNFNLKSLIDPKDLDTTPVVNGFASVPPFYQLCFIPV

Turning to `C=CCOCCn1c(SC)nc(-c2ccc(F)cc2)c1-c1ccnc(NC(C)=O)c1`, the IC50 in series [1] was 48.5 µM; in series [2], more than 100 µM; in series [3], 1.85 µM.

Turning to `C#CCOCCn1c(SC)nc(-c2ccc(F)cc2)c1-c1ccnc(NC(C)=O)c1`, the IC50 in series [1] was found to be 13.9 µM; in series [2] it was 40 µM; in series [3], 0.666 µM.

In series [3], `CC(=O)Nc1cc(-c2c(-c3ccc(F)cc3)nc(SCc3ccc([S+](C)[O-])cc3)n2CCOCCO)ccn1` (stereo not given) had an IC50 of more than 10 µM.

Turning to `CSc1nc(-c2ccc(F)cc2)c(-c2ccnc(NC(C)=O)c2)n1CCCO`, the IC50 in series [1] is 13.8 µM; in series [2], 20.5 µM; in series [3] it was 0.813 µM.

For the molecule `CSc1nc(-c2ccc(F)cc2)c(-c2ccnc(NC(C)=O)c2)n1CCN1CCOCC1`, the IC50 is more than 10 µM in series [1], more than 10 µM in series [2] and 2.03 µM in series [3].

Regarding `CSc1nc(-c2ccc(F)cc2)c(-c2ccnc(NC(C)=O)c2)n1CC1COC(C)(C)O1` (stereo not given), in series [3], 3.73 µM corresponded to half-maximal inhibition (IC50).

The molecule `CSc1nc(-c2ccc(F)cc2)c(-c2ccnc(NC(C)=O)c2)n1CC(C)O` (stereo not given) had an IC50 in series [3] of 8.69 µM.

On to `COCCCn1c(SCc2ccc([S+](C)[O-])cc2)nc(-c2ccc(F)cc2)c1-c1ccnc(NC(C)=O)c1` (stereo not given), for which the IC50 in series [3] turned out to be 1.31 µM. Compared with the last molecule, the IC50 is about 6.6-fold lower.

`CSc1nc(-c2ccc(F)cc2)c(-c2ccnc(NC(C)=O)c2)n1CCN1CCCCC1`: the inhibition at 10 µM came to 97% in series [4]; 12% in series [5]; 5% in series [6]; 41% in series [7]; 77.5% in series [8]. The IC50 is more than 10 µM in series [1], more than 10 µM in series [2] and 1.34 µM in series [3].

Turning to `COCCn1c(SCc2ccc([S+](C)[O-])cc2)nc(-c2ccc(F)cc2)c1-c1ccnc(NC(C)=O)c1` (stereo not given), in series [3], the IC50 was 0.15 µM.

On to `CSCCn1c(SC)nc(-c2ccc(F)cc2)c1-c1ccnc(NC(C)=O)c1`, for which the IC50 in series [1] was 36.4 µM; in series [2], 44.2 µM; in series [3], 0.431 µM.

Molecule `CSc1nc(-c2ccc(F)cc2)c(-c2ccnc(NC(C)=O)c2)n1CCCN1CCOCC1` came in with an IC50 in series [3] of 6.28 µM.

In series [3], `C=CCOCCn1c(SCc2ccc([S+](C)[O-])cc2)nc(-c2ccc(F)cc2)c1-c1ccnc(NC(C)=O)c1` (stereo not given) gave an IC50 of more than 10 µM.

In series [3], `CSc1nc(-c2ccc(F)cc2)c(-c2ccnc(NC(C)=O)c2)n1CCN(C)C` registered an IC50 of 2.41 µM.

In series [3], `CC(=O)Nc1cc(-c2c(-c3ccc(F)cc3)nc(SCc3ccc([S+](C)[O-])cc3)n2C)ccn1` (stereo not given) returned a half-inhibitory concentration (IC50) of 5.85 µM. Compared with the last molecule, the IC50 is about 2.4-fold higher.

As to `CC(=O)Nc1cc(-c2c(-c3ccc(F)cc3)nc(SCc3ccc([S+](C)[O-])cc3)n2CCCN2CCOCC2)ccn1` (stereo not given), the IC50 in series [3] was more than 10 µM.

In series [3], `CC(=O)Nc1cc(-c2c(-c3ccc(F)cc3)nc(SCc3ccc([S+](C)[O-])cc3)n2CCN2CCCCC2)ccn1` (stereo not given) returned an IC50 of 4.43 µM.

On to `COCCCn1c(SC)nc(-c2ccc(F)cc2)c1-c1ccnc(NC(C)=O)c1`, for which the IC50 in series [1] turned out to be 18.2 µM; in series [2], 17.8 µM; in series [3], 0.205 µM.

`CC(=O)Nc1cc(-c2c(-c3ccc(F)cc3)nc(SCc3ccc([S+](C)[O-])cc3)n2CC(C)O)ccn1` (stereo not given) had an IC50 in series [3] of more than 10 µM.

In turn, `COCCCn1c(SCCC(=O)N2CCOCC2)nc(-c2ccc(F)cc2)c1-c1ccnc(NC(C)=O)c1` showed an IC50 in series [3] of more than 10 µM.

In series [3], `CC(=O)Nc1cc(-c2c(-c3ccc(F)cc3)nc(SCCC(=O)N3CCOCC3)n2CCO)ccn1` showed an IC50 of 2.51 µM.

`CSc1nc(-c2ccc(F)cc2)c(-c2ccnc(NC(C)=O)c2)n1CCNC(C)=O` came in with an IC50 in series [3] of 7.29 µM.

`CC(=O)Nc1cc(-c2c(-c3ccc(F)cc3)nc(SCCCC(=O)N3CCOCC3)n2CCO)ccn1` returned an IC50 in series [3] of 2 µM. This IC50 is about 3.6-fold lower than that of the molecule before.

The molecule `COCCn1c(SCCC(=O)N2CCOCC2)nc(-c2ccc(F)cc2)c1-c1ccnc(NC(C)=O)c1` registered an IC50 in series [3] of 0.46 µM.

`CC(=O)Nc1cc(-c2c(-c3ccc(F)cc3)nc(SCCC(=O)N3CCOCC3)n2CCCO)ccn1` registered an IC50 in series [3] of 9.5 µM.

As for `COCCn1c(SC)nc(-c2ccc(F)cc2)c1-c1ccnc(NC(C)=O)c1`, the inhibition at 10 µM in series [4] was determined as 62%; in series [5], 0%; in series [6], 23.5%; in series [7], 70.5%; in series [8] it was 3.5%. Further, the IC50 is 30.5 µM in series [1], 32.8 µM in series [2] and 0.218 µM in series [3].

On to `CSc1nc(-c2ccc(F)cc2)c(-c2ccnc(NC(C)=O)c2)n1CCO`, for which the IC50 in series [1] was 33.2 µM; in series [2] it was 35.8 µM; in series [3], 0.398 µM.

The molecule `C#CCOCCn1c(SCc2ccc([S+](C)[O-])cc2)nc(-c2ccc(F)cc2)c1-c1ccnc(NC(C)=O)c1` (stereo not given) displayed an IC50 in series [3] of 4.97 µM.

The molecule `CC(=O)Nc1cc(-c2c(-c3ccc(F)cc3)nc(SCc3ccc([S+](C)[O-])cc3)n2CCO)ccn1` (stereo not given) came in with an IC50 in series [3] of 2.24 µM.

With `CSc1nc(-c2ccc(F)cc2)c(-c2ccnc(NC(C)=O)c2)n1CCOCCO`, the inhibition at 10 µM in series [4] was determined as 38%; in series [5], 0%; in series [6], 18.5%; in series [7], 19%; in series [8] it was 0%. The IC50 in series [1] is more than 100 µM; in series [2] it was more than 100 µM; in series [3], 8.48 µM.

In series [3], `CSCCn1c(SCc2ccc([S+](C)[O-])cc2)nc(-c2ccc(F)cc2)c1-c1ccnc(NC(C)=O)c1` (stereo not given) displayed an IC50 of 2.38 µM.

Take `CCOC(=O)N1CCC(n2c(SC)nc(-c3ccc(F)cc3)c2-c2ccnc(NC(C)=O)c2)CC1`: the IC50 in series [3] was more than 10 µM.

`COC(Cn1c(SC)nc(-c2ccc(F)cc2)c1-c1ccnc(NC(C)=O)c1)OC` displayed an IC50 in series [3] of 4.1 µM.

For `CC(=O)Nc1cc(-c2c(-c3ccc(F)cc3)nc(SCc3ccc([S+](C)[O-])cc3)n2C2CC(C)(C)NC(C)(C)C2)ccn1` (stereo not given), the IC50 in series [3] is more than 10 µM.

For the molecule `CC(=O)NCCn1c(SCc2ccc([S+](C)[O-])cc2)nc(-c2ccc(F)cc2)c1-c1ccnc(NC(C)=O)c1` (stereo not given), the IC50 in series [3] was more than 10 µM.

A word on the IC50: it is the concentration that inhibits the measured activity by half. A lower IC50 goes with higher potency. What is called inhibition is how much of the control response was suppressed.
